Results: ChEMBL document CHEMBL1268833, “Molecular docking and structure-activity relationship studies on benzothiazole based non-peptidic BACE-1 inhibitors” (Bioorg Med Chem Lett, 2010)

Legend:
Beta-secretase 1 [1] = target: T1, Beta-secretase 1 (Homo sapiens, UniProt P56817); assay: Inhibition of human BACE1 by FRET assay
Summary of the method: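 IC50 values were measured against BACE-1 with a FRET assay kit following an earlier-described protocol; values are means of duplicate measurements.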

Beta-secretase 1 [2] = target: T1, Beta-secretase 1; assay: Inhibition of human BACE1 at 50 uM by FRET assay
Summary of the method: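 FRET assay kit for BACE-1 activity, run per a previously described protocol; each compound was tested at 50 µM as the initial screening concentration; percent inhibition is given as the mean of duplicate measurements.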

T1 sequence (P56817 whole entry): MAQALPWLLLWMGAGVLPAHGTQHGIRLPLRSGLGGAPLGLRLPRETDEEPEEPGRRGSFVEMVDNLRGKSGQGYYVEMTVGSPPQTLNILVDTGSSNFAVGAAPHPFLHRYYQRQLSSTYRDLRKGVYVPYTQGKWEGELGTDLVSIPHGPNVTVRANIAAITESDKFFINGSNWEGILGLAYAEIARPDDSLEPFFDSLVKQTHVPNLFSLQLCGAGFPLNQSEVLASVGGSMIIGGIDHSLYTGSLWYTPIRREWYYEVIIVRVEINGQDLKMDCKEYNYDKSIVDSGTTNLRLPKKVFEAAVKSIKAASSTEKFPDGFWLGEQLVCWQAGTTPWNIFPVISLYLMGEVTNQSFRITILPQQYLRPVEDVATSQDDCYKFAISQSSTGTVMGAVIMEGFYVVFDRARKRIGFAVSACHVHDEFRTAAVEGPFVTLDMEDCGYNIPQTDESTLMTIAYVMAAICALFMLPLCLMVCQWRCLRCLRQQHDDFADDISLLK

| Compound | IC50 (Beta-secretase 1 [1]) [µM] | inhibition (Beta-secretase 1 [2]) [%] |
| --- | --- | --- |
| Cc1cccc(NC(=O)CSc2nc3ccc(Nc4nc(N5CCCC5)nc(N5CCCC5)n4)cc3s2)c1C | 2.83 | 100 |
| O=C(CSc1nc2ccc(Nc3nc(N4CCCC4)nc(N4CCCC4)n3)cc2s1)NCc1ccccc1 | 1.7 | 83 |
| Cc1cc(C)c(NC(=O)CSc2nc3ccc(Nc4nc(N5CCOCC5)nc(N5CCOCC5)n4)cc3s2)c(C)c1 | > 50 | 82 |
| Cc1ccc(CNC(=O)CSc2nc3ccc(Nc4nc(N5CCOCC5)nc(N5CCOCC5)n4)cc3s2)cc1 | – | 0 |
| O=C(CSc1nc2ccc(Nc3nc(N4CCCC4)nc(N4CCCC4)n3)cc2s1)NCc1ccco1 | 0.69 | 87 |
| COc1ccc(OC)c(NC(=O)CSc2nc3ccc(Nc4nc(N5CCCCC5)nc(N5CCCCC5)n4)cc3s2)c1 | 18 | 73 |
| O=C(CSc1nc2ccc(Nc3nc(N4CCOCC4)nc(N4CCOCC4)n3)cc2s1)Nc1ccccc1Cl | 50 | 50 |
| O=C(CSc1nc2ccc(Nc3nc(N4CCOCC4)nc(N4CCOCC4)n3)cc2s1)N1c2ccccc2CCc2ccccc21 | 14.7 | 100 |
| O=C(CSc1nc2ccc(Nc3nc(N4CCCCC4)nc(N4CCCCC4)n3)cc2s1)Nc1ccccc1 | > 50 | 58 |
| CCOc1ccc(NC(=O)CSc2nc3ccc(Nc4nc(N5CCCCC5)nc(N5CCCCC5)n4)cc3s2)cc1 | 17.2 | 77 |
| CCOC(=O)CSc1nc2ccc(Nc3nc(N4CCOCC4)nc(N4CCOCC4)n3)cc2s1 | – | 42 |
| O=C(CSc1nc2ccc(Nc3nc(N4CCCC4)nc(N4CCCC4)n3)cc2s1)NCCOc1ccccc1 | 3 | 88 |
| O=C(CSc1nc2ccc(Nc3nc(N4CCOCC4)nc(N4CCOCC4)n3)cc2s1)Nc1cccc(C(F)(F)F)c1 | – | 0 |
| O=C(CSc1nc2ccc(Nc3nc(N4CCOCC4)nc(N4CCOCC4)n3)cc2s1)NCc1ccccc1 | 50 | 50 |
| CCOC(=O)CSc1nc2ccc(Nc3nc(N4CCCC4)nc(N4CCCC4)n3)cc2s1 | 1.77 | 100 |
| O=C(CSc1nc2ccc(Nc3nc(N4CCOCC4)nc(N4CCOCC4)n3)cc2s1)N1CCOCC1 | – | 16 |
| O=C(CSc1nc2ccc(Nc3nc(N4CCCC4)nc(N4CCCC4)n3)cc2s1)c1ccccc1 | 20 | 93 |
| O=C(CSc1nc2ccc(Nc3nc(N4CCCCC4)nc(N4CCCCC4)n3)cc2s1)c1ccc(F)cc1 | 20 | 80 |
| Cc1ccccc1NC(=O)CSc1nc2ccc(Nc3nc(N4CCOCC4)nc(N4CCOCC4)n3)cc2s1 | – | 0.5 |
| O=C(CSc1nc2ccc(Nc3nc(N4CCCC4)nc(N4CCCC4)n3)cc2s1)Nc1ccccc1 | 0.12 | 100 |
| O=C(CSc1nc2ccc(Nc3nc(N4CCOCC4)nc(N4CCOCC4)n3)cc2s1)NCCOc1ccccc1 | – | 0 |
| CCOc1ccc(NC(=O)CSc2nc3ccc(Nc4nc(N5CCOCC5)nc(N5CCOCC5)n4)cc3s2)cc1 | > 50 | 100 |
